Bioassay records from PubChem BioAssay.
Hits are enriched below; roughly 3.1% of the tested compounds scored in any of these assays.
Beta cell apopt = inhibitors of cytokine-induced beta cell apoptosis, primary screen, luminescence | INS-1E cytokine-induced death, ATP luminescence, 48 h; percent of positive-control rescue, neutral wells zero | protection from apoptosis, % (concentration not given with the values) | 300,000 compounds, 0.8% hits;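 active means Every replicate reaches about 75%, or at least half do and their mean reaches it too, limit read from the data; inconclusive means At least half of replicates reach the limit but their mean does not; inactive means Under half of replicates reach the limit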;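 further: higher means more ATP so stronger rescue from cytokine killing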
TAG inh = inhibitors of triacylglycerol accumulation, primary screen, cell-based, uHTS, fluorescence, H9c2. H9c2 cells, Nile Red lipid (TAG) fluorescence; cells loaded with 200 µM oleic acid. inhibition, % at 12.5 µM. 230,000 compounds, 0.66% hits. AID 651582, 2012;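 active means pattern-corrected inhibition of lipid staining of at least 50% with the nuclear-stain viability signal not falling by more than 50%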
T cruzi inh = inhibitors of intracellular T. cruzi growth, primary screen, luminescence, NIH3T3 host cells; AID 1885, 2009; T. cruzi beta-gal in NIH3T3, 90 h; 300,000 compounds, 1.4% hits; inhibition, % (test concentration not listed);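 active means mean inhibition across valid replicates above about 55%, limit read from the data; inconclusive means mean below that limit but half or more replicates reach it; inactive means mean below it, under half of replicates reach it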;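 further: signal also drops with host cell toxicity which is not excluded here; higher percent means less beta-gal luminescence so fewer parasites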
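compound dosing = single 50 nL compound addition per well in DMSO | material = NIH/3T3 host cells with β-galactosidase reporter T. cruzi | input = 5,000 host fibroblasts per well | timing = ≥90 h infection period, 3 h prior cell attachment | read-out basis = percent inhibition of parasite-derived β-gal signal | detection = GalScreen β-gal luminescence, detergent lysis, 60 min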
CSC inhib = cancer stem cell viability inhibitors, primary screen, luminescence; cancer stem cell-like cells viability; inhibition, % at 7.5 µM; 300,000 compounds, 1.1% hits; in the data active means inhibition above about 75%; inconclusive means no clear call, values can overlap the other calls; tested in HMLE shEcad cells
Calb FLC = C. albicans growth inhibition with fluconazole, primary screen, CaCi-2 strain, Alamar Blue fluorescence; AID 1979, 2009; growth inhibition, % (test concentration not listed); C. albicans CaCi-2 (fluconazole-resistant clinical isolate) + fluconazole, 48 h; 300,000 compounds, 0.57% hits;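 active means growth inhibition above about 58% in most replicates, limit read from the data, passing the limit was not always enough; inconclusive means exactly half the replicates above a set limit; inactive means most replicates below a set limit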;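 further: all wells also contain fluconazole at 8 µg/ml as a sub-toxic cotreatment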
A1 inh = caspase 3/7 activation in MEF A1-2A-BIM cells, primary screen, A1 inhibitor project, cell-based, luminescence, HTS | Caspase-Glo 3/7 luminescence, 3 h; percent of clofoctol response, vehicle zero | caspase activation, % (test concentration not listed) | 330,000 compounds, 0.066% hits | AID 2462, 2010;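 active means over half of replicate activation scores above 10%, or exactly half above 10 with the replicate mean above 10; inconclusive means replicate mean below 10 yet half the replicates above 10; inactive means over half of replicates below 10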
Each line names hits and unclear results; the compound was inactive in the other large screens.

CC(C)(C)c1ccc(-c2nc(O)c(CC(=O)O)s2)cc1	none (no result: TAG inh)
CCn1cc(C(=O)N[C@H](C)c2ccccc2)c(=O)c2cc(F)c(N3CCN(C)CC3)cc21	CSC inhib 75.5
Cc1nn2c(COc3ccc(NC(=O)C(C)C)cc3)nnc2c2ccccc12	none
CC(C)Cc1nnc(NC(=O)c2ccc(S(=O)(=O)N3CCCC3)cc2)s1	none (no result: Beta cell apopt, T cruzi inh, CSC inhib, Calb FLC, A1 inh)
CCCCCCCCNC(C)C(O)c1ccc(SC(C)C)cc1 (stereo not given)	Beta cell apopt 117, T cruzi inh inconclusive, CSC inhib 102
O=C(Nc1c(Cl)ccc2nsnc12)c1ccc([N+](=O)[O-])o1	none (no result: TAG inh)
CC(C)(O)c1ccccc1CC[C@@H](SCC1(CC(=O)O)CC1)c1cccc(/C=C/c2ccc3ccc(Cl)cc3n2)c1	CSC inhib 97 (no result: Calb FLC)
CCOC(=O)/C(=C/c1ccc(OC(=O)c2ccncc2)cc1)C(C)=O	none
O=[N+]([O-])c1cc(-c2cnc3ccccc3n2)ccc1Oc1ccc(Cl)cc1	CSC inhib 76.7 (no result: TAG inh)
CN(Cc1nc2ccccc2c(=O)[nH]1)C(=O)c1cccc(NC(=O)c2cccs2)c1	none (no result: Beta cell apopt, T cruzi inh, CSC inhib, Calb FLC, A1 inh)
CCOc1ccc(OCC)c(NC(=O)CN2CCN(c3cc(C)ccc3C)CC2)c1	T cruzi inh 70 (no result: TAG inh)
N#C/C(=C/c1ccc(N2CCCCCC2)o1)c1cccc(F)c1	T cruzi inh 66.4 (no result: TAG inh, CSC inhib)
COc1ccc(NC(=O)c2cccc(Cn3cc(Br)c([N+](=O)[O-])n3)c2)c(C)c1	T cruzi inh 68.1 (no result: TAG inh)
COc1cc(CCC(=O)N2CC(C)OC(C)C2)cc(OC)c1OC (stereo not given)	none
CCN(CC)c1ccc(/C=N/NC(=O)c2ccco2)c(O)c1	Beta cell apopt 93, T cruzi inh 61, CSC inhib 113, Calb FLC 89
CCOCCCNC(=S)N1CCC(C(=O)c2ccc3c(c2)OCCO3)CC1	none
CC(CNC(=S)Nc1cc(F)cc(F)c1)CSc1ccc(Cl)cc1 (stereo not given)	CSC inhib 86.9
O=C(c1ccco1)c1nnn(Cc2ccccc2)c1-c1ccccc1	CSC inhib 78.0 (no result: TAG inh)
O=C(CN1CCC(C(=O)c2ccc3c(c2)OCCO3)CC1)Nc1ccccc1C(F)(F)F	none (no result: TAG inh)
CCOC(=O)C(=O)NNc1ccc(Cl)cc1	CSC inhib 82
CCn1nc(C(=O)NCCc2ccc3c(c2)OCCO3)c2ccccc2c1=O	none (no result: T cruzi inh, Calb FLC)
COc1cc(/C=N/NC(=O)c2cccc([N+](=O)[O-])c2)cc(OC)c1O	Calb FLC inconclusive
O=C(Cc1nc2ccccc2s1)c1ccc(O)cc1O	Calb FLC 91 (no result: TAG inh)
O=C(N/N=C/c1cccnc1)c1cccc(NC(=O)c2cccc(Br)c2)c1	none (no result: TAG inh, CSC inhib)
CC1(C)N=C(N)N=C(N)N1c1cc(Cl)ccc1Cl	none (no result: Beta cell apopt, T cruzi inh, CSC inhib, Calb FLC, A1 inh)
CC(=O)CSc1ncnc2nc[nH]c12	none (no result: TAG inh)
CCOC(=O)Cc1csc(NC(=O)CSc2nnc(-c3ccc(NS(=O)(=O)CC)cc3)o2)n1	Calb FLC 85 (no result: TAG inh)
CC(O)(Cc1ccccn1)Cc1ccccn1	none (no result: Beta cell apopt, T cruzi inh, CSC inhib, Calb FLC, A1 inh)
O=C(c1cn(-c2ccccc2)nc1-c1cccs1)N(CCO)Cc1ccccc1	none
COc1ccc(Nc2ccc3c(c2)=NC2(CCCCC2)[N+]=3[O-])cc1	Beta cell apopt 104, T cruzi inh 58
COCCNC(=O)CCC1CCN(Cc2ccc(-c3ccccc3)cc2)CC1	T cruzi inh 58 (no result: Beta cell apopt, TAG inh)
C[C@@H]1CN([C@H](C)CO)C(=O)Cc2cc(NC(=O)Nc3ccccc3)ccc2O[C@@H]1CN(C)Cc1ccc2c(c1)OCO2	none (no result: T cruzi inh, Calb FLC)
O=C(c1ccc([N+](=O)[O-])o1)N1CCN(c2nc3ccc(F)cc3s2)CC1	none
NC(=S)N/N=C/c1ccc(-n2nncc2-c2ccc(Cl)cc2)cc1	T cruzi inh 57 (no result: Beta cell apopt, TAG inh)
COc1ccc(-c2cc(C(=O)Nc3c(C)n(C)n(-c4ccccc4)c3=O)c3ccccc3n2)c(OC)c1	none (no result: TAG inh)
COc1ccc(-c2csc(NC(=O)C3CCN(c4ncnc5sc(C)c(C)c45)CC3)n2)cc1OC	Beta cell apopt 112, T cruzi inh 57
CC(CCc1ccccc1)NC(=O)CN1CCN(c2ccc(O)cc2)CC1 (stereo not given)	Calb FLC 95
COC(=O)c1c(-c2ccc(N(C)C)cc2)sc2ccc(OC)cc12	CSC inhib 105.6 (no result: T cruzi inh, Calb FLC)
O=C1N[C@H](Cc2ccccc2)COC(=O)[C@@H](Cc2ccc(F)cc2)CC/C=C/C[C@H]1CC(=O)N(CCO)Cc1ccccc1	none (no result: T cruzi inh, Calb FLC)
COc1ccc(CCNC(=O)COC(=O)CSc2ccc(C(N)=O)cc2[N+](=O)[O-])cc1OC	none (no result: Beta cell apopt, T cruzi inh, CSC inhib, Calb FLC, A1 inh)
O=C(NCc1ccccc1)C1=C[C@@H](c2csc3ccccc23)C[C@@H](OCCCCO)O1	Beta cell apopt 116 (no result: TAG inh)
Nc1ccc(N2CCN(c3ccc(F)cc3)CC2)cc1	Calb FLC 103
Cc1nc2ccc(NC(=O)COc3ccccc3)cc2s1	Calb FLC 108 (no result: Beta cell apopt, T cruzi inh, CSC inhib, A1 inh)
CC(Oc1ccccc1Cl)C(=O)Nc1ccc(S(=O)(=O)Nc2nccs2)cc1 (stereo not given)	none
Cc1ccc(C)c(NC(=O)CSc2nc(N)c(NC(=O)c3cccs3)c(=O)[nH]2)c1	none (no result: Beta cell apopt, T cruzi inh, CSC inhib, Calb FLC, A1 inh)
COc1cc(OC)c(OC)cc1CN1CCCC(C(=O)c2ccccc2SC)C1 (stereo not given)	T cruzi inh 56
Cc1nn(-c2ccccc2)c2c1C(c1ccc([N+](=O)[O-])cc1)N1C(=N2)C(=O)Nc2ccccc21 (stereo not given)	none
COc1cccc(CNC(=O)c2ccc(NS(=O)(=O)c3ccc4[nH]c(=O)[nH]c4c3)cc2)c1	none (no result: T cruzi inh, Calb FLC)
CC(=O)c1cccc(NC(=O)CCc2nc3sc4c(c3c(=O)[nH]2)CCCC4)c1	none
Cc1ccc(N2CN(Cc3cccnc3)CNC2=S)cc1	T cruzi inh inconclusive (no result: TAG inh)
COc1cc(/C=C/c2ccc3cccc(O)c3n2)cc(Br)c1OC	T cruzi inh 72 (no result: TAG inh)
Cc1ccc(C(=O)NC2CCc3ccccc3C2=O)cc1 (stereo not given)	none
Cc1c(C(=O)N2CCCCC2C)sc2nc3n(c(=O)c12)CCC3 (stereo not given)	none (no result: TAG inh)
CC(Nc1ccc(Br)cc1)C(=O)Nc1cccc(S(=O)(=O)N2CCOCC2)c1 (stereo not given)	none (no result: Beta cell apopt, T cruzi inh, CSC inhib, Calb FLC, A1 inh)
